From ChEMBL document CHEMBL4725345, “DFG-1 Residue Controls Inhibitor Binding Mode and Affinity, Providing a Basis for Rational Design of Kinase Inhibitor Selectivity” (J Med Chem, 2020)
One block for each molecule: values may come before it.

What was measured:
[1] = target: T1, Dual specificity protein kinase CLK1 (Homo sapiens, UniProt P49759); details: dose 10.0 µM, time 10.0 min
Target sequence in this assay (P49759 whole entry, looked up): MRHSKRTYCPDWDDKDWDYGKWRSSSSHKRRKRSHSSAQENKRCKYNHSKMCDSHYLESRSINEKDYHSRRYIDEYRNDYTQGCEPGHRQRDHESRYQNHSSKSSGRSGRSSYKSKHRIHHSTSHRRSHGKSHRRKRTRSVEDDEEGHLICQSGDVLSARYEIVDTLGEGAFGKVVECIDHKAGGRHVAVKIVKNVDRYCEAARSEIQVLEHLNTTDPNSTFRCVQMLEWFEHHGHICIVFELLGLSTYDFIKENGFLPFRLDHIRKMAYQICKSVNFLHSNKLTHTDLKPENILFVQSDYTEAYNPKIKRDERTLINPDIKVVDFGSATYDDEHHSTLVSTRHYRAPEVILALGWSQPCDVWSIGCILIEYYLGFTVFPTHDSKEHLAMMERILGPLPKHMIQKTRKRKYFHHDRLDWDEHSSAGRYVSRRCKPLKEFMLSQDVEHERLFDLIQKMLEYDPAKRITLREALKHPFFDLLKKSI

[2] = target: T2, Dual specificity protein kinase CLK3 (Homo sapiens, UniProt P49761); details: dose 10.0 µM, time 10.0 min
Target sequence in this assay (P49761 whole entry, looked up): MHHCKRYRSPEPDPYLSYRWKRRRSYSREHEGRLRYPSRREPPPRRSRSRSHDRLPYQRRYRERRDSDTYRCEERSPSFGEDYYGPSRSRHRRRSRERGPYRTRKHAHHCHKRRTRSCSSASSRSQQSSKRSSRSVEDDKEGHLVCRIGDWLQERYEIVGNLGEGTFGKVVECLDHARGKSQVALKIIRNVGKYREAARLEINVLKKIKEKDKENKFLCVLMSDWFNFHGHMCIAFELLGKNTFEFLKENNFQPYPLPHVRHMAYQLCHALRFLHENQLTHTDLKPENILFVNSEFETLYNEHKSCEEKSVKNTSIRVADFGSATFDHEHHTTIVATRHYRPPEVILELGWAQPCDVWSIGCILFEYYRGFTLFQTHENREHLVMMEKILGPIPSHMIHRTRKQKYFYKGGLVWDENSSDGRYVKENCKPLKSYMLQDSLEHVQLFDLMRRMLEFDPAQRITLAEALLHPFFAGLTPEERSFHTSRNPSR

[3] = target: Dual specificity protein kinase CLK2 (Homo sapiens) (UniProt P49760); details: dose 10.0 µM, time 10.0 min
[4] = target: T3, Dual specificity protein kinase CLK4 (Homo sapiens, UniProt Q9HAZ1); details: dose 10.0 µM, time 10.0 min
Target sequence in this assay (Q9HAZ1 whole entry, looked up): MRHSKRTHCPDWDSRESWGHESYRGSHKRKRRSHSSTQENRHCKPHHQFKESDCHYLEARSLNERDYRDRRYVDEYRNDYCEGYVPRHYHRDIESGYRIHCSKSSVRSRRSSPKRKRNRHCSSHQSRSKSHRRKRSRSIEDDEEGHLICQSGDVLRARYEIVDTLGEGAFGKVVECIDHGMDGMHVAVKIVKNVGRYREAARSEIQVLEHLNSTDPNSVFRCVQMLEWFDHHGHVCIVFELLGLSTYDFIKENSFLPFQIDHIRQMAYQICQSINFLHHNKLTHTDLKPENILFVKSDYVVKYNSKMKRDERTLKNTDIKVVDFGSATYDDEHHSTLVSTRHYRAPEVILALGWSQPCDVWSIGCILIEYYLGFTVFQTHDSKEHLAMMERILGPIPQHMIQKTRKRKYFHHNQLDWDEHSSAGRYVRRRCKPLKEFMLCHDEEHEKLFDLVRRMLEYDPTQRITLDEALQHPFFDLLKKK

[5] = species on record: Homo sapiens; experiment: Binding affinity to CLK3 A319V mutant (unknown origin) assessed as change in melting temperature at 10 uM incubated for 10 mins using SYPRO orange dye by RT-PCR-based fluorescence assay
Method in brief: (§1)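 Recombinant kinase domain at 2 μM in 10 mM HEPES pH 7.5, 500 mM NaCl, mixed with 10 μM inhibitor for 10 min at room temperature; SYPRO orange added at 1:1000; temperature-dependent unfolding fluorescence read on a real-time PCR instrument; Tm shift derived by a previously described method.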

[6] = species on record: Homo sapiens; experiment: Binding affinity to CLK1 V324A mutant (unknown origin) assessed as change in melting temperature at 10 uM incubated for 10 mins using SYPRO orange dye by RT-PCR-based fluorescence assay
Method in brief: as §1

[7] = species on record: Homo sapiens; experiment: Selectivity ratio of Ki for CLK1 V324A mutant (unknown origin) expressed in HEK293 cells to Ki for wild type CLK1 (unknown origin); format: cell-based
Method in brief: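 Full-length CLK1 wild type and V324A, NanoLuc-fused (N-terminal for WT, C-terminal for mutant), transfected into HEK293T cells and expressed for 20 h at 37 °C, 5% CO2. Cells in Opti-MEM were incubated 2 h with serially varied inhibitor plus 1 μM Tracer K5. BRET was read at 450/610 nm, and mBU was fitted to give IC50. […] Biological duplicates; mutant/WT Ki ratio.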

[8] = target: Serine/threonine-protein kinase pim-1 (Homo sapiens) (UniProt P11309); experiment: Binding affinity to PIM1 (unknown origin) assessed as change in melting temperature at 10 uM incubated for 10 mins using SYPRO orange dye by RT-PCR-based fluorescence assay
[9] = Inhibition of recombinant CLK3 A319V mutant (unknown origin) using Ac-ERMRPRKRQGSVdP(Sox)G-NH2 as substrate after 5 mins by Omnia Kinase Assay; set-up: species or system Homo sapiens
[10] = target: Serine/threonine-protein kinase pim-3 (Homo sapiens) (UniProt Q86V86); experiment: Binding affinity to PIM3 (unknown origin) assessed as change in melting temperature at 10 uM incubated for 10 mins using SYPRO orange dye by RT-PCR-based fluorescence assay
Method in brief: as §1

[11] = target: T4, Dual specificity tyrosine-phosphorylation-regulated kinase 2 (Homo sapiens) (UniProt Q92630); experiment: Binding affinity to DYRK2 (unknown origin) assessed as change in melting temperature at 10 uM incubated for 10 mins using SYPRO orange dye by RT-PCR-based fluorescence assay
T4 sequence (whole entry): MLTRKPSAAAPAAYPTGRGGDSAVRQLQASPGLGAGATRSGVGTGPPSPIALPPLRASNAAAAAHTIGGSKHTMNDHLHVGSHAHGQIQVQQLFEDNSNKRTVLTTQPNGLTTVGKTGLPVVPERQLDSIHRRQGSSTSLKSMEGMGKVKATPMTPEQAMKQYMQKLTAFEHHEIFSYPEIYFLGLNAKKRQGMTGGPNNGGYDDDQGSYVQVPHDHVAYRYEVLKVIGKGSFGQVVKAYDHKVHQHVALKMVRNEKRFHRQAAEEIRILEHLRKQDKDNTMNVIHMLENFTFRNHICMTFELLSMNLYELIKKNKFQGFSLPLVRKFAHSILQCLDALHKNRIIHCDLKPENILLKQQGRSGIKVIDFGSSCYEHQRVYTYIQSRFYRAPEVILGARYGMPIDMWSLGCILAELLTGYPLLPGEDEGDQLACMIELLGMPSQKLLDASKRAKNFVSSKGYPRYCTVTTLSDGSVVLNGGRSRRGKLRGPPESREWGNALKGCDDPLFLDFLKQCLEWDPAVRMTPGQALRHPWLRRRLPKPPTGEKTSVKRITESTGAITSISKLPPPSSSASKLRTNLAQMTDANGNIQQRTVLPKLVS
Method in brief: as §1

[12] = target: Casein kinase I isoform epsilon (Homo sapiens) (UniProt P49674); experiment: Binding affinity to CSNK1E (unknown origin) assessed as change in melting temperature at 10 uM incubated for 10 mins using SYPRO orange dye by RT-PCR-based fluorescence assay
Method in brief: as §1

[13] = target: T5, Dual specificity tyrosine-phosphorylation-regulated kinase 1A (Homo sapiens, UniProt Q13627); details: dose 10.0 µM, time 10.0 min
[14] = target: Serine/threonine-protein kinase 17B (Homo sapiens) (UniProt O94768); experiment: Binding affinity to DRAK2 (unknown origin) assessed as change in melting temperature at 10 uM incubated for 10 mins using SYPRO orange dye by RT-PCR-based fluorescence assay
Method in brief: as §1

[15] = target: cAMP-dependent protein kinase catalytic subunit PRKX (Homo sapiens) (UniProt P51817); experiment: Binding affinity to PRKX (unknown origin) assessed as change in melting temperature at 10 uM incubated for 10 mins using SYPRO orange dye by RT-PCR-based fluorescence assay
Method in brief: as §1

[16] = target: Tyrosine-protein kinase Fes/Fps (Homo sapiens) (UniProt P07332); experiment: Binding affinity to FES (unknown origin) assessed as change in melting temperature at 10 uM incubated for 10 mins using SYPRO orange dye by RT-PCR-based fluorescence assay
Method in brief: as §1

[17] = target: Serine/threonine-protein kinase 33 (Homo sapiens) (UniProt Q9BYT3); experiment: Binding affinity to STK33 (unknown origin) assessed as change in melting temperature at 10 uM incubated for 10 mins using SYPRO orange dye by RT-PCR-based fluorescence assay
Method in brief: as §1

[18] = target: T1, Dual specificity protein kinase CLK1; experiment: Inhibition of full length wild type CLK1 (unknown origin) expressed in HEK293 cells incubated for 2 hrs followed by NanoBRET NanoGlo Substrate addition by NanoBRET assay; format: cell-based
[19] = target: T6, Serine/threonine-protein kinase haspin (Homo sapiens) (UniProt Q8TF76); experiment: Binding affinity to haspin (unknown origin) assessed as change in melting temperature at 10 uM incubated for 10 mins using SYPRO orange dye by RT-PCR-based fluorescence assay
T6 sequence (whole entry): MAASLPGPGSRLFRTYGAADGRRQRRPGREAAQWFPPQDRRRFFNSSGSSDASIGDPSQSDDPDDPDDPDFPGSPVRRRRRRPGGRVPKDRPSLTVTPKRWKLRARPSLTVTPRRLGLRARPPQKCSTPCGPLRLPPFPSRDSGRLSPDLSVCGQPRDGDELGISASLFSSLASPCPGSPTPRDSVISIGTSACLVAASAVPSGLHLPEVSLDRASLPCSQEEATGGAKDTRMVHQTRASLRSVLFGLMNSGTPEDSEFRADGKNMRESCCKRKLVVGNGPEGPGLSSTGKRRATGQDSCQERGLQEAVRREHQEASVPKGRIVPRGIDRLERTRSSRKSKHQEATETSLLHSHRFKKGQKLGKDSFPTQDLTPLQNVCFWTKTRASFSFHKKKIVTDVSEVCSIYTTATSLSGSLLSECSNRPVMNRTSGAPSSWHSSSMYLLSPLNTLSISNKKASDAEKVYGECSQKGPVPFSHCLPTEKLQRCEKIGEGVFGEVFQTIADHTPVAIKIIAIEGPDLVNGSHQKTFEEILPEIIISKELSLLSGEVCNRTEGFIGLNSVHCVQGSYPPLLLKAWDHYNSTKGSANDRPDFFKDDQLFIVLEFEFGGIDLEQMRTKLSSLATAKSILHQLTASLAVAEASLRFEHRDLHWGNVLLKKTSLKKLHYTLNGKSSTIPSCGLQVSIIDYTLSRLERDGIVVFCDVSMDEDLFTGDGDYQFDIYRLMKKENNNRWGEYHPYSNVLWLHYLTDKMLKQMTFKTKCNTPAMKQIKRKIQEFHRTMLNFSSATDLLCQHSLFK
Method in brief: as §1

[20] = target: T2, Dual specificity protein kinase CLK3; experiment: Inhibition of recombinant CLK3 (unknown origin) using Ac-ERMRPRKRQGSVdP(Sox)G-NH2 as substrate after 5 mins by Omnia Kinase Assay
[21] = target: Casein kinase II subunit alpha' (Homo sapiens) (UniProt P19784); experiment: Binding affinity to CK2A2 (unknown origin) assessed as change in melting temperature at 10 uM incubated for 10 mins using SYPRO orange dye by RT-PCR-based fluorescence assay
Method in brief: as §1

[22] = target: cGMP-dependent protein kinase 1 (Homo sapiens) (UniProt Q13976); details: dose 10.0 µM, time 10.0 min
[23] = target: Serine/threonine-protein kinase 17A (Homo sapiens) (UniProt Q9UEE5); experiment: Binding affinity to DRAK1 (unknown origin) assessed as change in melting temperature at 10 uM incubated for 10 mins using SYPRO orange dye by RT-PCR-based fluorescence assay
Method in brief: as §1

[24] = Inhibition of CLK1 V324A mutant (unknown origin) expressed in HEK293 cells incubated for 2 hrs followed by NanoBRET NanoGlo Substrate addition by NanoBRET assay; format: cell-based, Homo sapiens
[25] = target: T6, Serine/threonine-protein kinase haspin (Homo sapiens); experiment: Inhibition of human Haspin assessed as residual activity at 1 uM relative to control
[26] = target: Glycogen synthase kinase-3 beta (Homo sapiens) (UniProt P49841); experiment: Inhibition of human GSK3B assessed as residual activity at 1 uM relative to control
[27] = target: T3, Dual specificity protein kinase CLK4; experiment: Inhibition of human CLK4 by radiometric assay
Target sequence in this assay (Q9HAZ1 whole entry): as the sequence (Q9HAZ1 whole entry, looked up) above

[28] = target: Dual specificity tyrosine-phosphorylation-regulated kinase 2 (Homo sapiens, UniProt Q92630); experiment: Inhibition of human DYRK2 by radiometric assay
[29] = target: Homeodomain-interacting protein kinase 2 (Homo sapiens, UniProt Q9H2X6); experiment: Inhibition of human HIPK2 by radiometric assay
[30] = target: Interleukin-1 receptor-associated kinase 4 (Homo sapiens) (UniProt Q9NWZ3); experiment: Inhibition of human IRAK4 assessed as residual activity at 1 uM relative to control
[31] = target: Homeodomain-interacting protein kinase 1 (Homo sapiens, UniProt Q86Z02); experiment: Inhibition of human HIPK1 by radiometric assay
[32] = target: Homeodomain-interacting protein kinase 3 (Homo sapiens, UniProt Q9H422); experiment: Inhibition of human HIPK3 by radiometric assay
[33] = target: T5, Dual specificity tyrosine-phosphorylation-regulated kinase 1A; experiment: Inhibition of DYRK1A (unknown origin) by radiometric assay
[34] = target: High affinity nerve growth factor receptor (Homo sapiens) (UniProt P04629); experiment: Inhibition of human TrkA assessed as residual activity at 1 uM relative to control

Chain of Dual specificity protein kinase CLK2 (Homo sapiens) (P49760 whole entry, looked up): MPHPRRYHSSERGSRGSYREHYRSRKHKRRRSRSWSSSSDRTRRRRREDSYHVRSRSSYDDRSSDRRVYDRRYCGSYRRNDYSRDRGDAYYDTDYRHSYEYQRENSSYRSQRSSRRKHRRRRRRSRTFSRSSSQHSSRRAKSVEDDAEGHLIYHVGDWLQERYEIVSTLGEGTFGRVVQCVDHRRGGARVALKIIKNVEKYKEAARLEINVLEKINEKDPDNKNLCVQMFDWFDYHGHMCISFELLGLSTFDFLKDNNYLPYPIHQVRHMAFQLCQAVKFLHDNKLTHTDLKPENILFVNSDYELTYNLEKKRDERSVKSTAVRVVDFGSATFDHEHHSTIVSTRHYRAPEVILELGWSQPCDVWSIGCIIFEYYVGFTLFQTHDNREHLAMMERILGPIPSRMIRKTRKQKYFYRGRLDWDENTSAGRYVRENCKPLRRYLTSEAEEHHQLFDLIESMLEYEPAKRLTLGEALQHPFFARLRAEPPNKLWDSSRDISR
Chain of Homeodomain-interacting protein kinase 3 (Q9H422 whole entry): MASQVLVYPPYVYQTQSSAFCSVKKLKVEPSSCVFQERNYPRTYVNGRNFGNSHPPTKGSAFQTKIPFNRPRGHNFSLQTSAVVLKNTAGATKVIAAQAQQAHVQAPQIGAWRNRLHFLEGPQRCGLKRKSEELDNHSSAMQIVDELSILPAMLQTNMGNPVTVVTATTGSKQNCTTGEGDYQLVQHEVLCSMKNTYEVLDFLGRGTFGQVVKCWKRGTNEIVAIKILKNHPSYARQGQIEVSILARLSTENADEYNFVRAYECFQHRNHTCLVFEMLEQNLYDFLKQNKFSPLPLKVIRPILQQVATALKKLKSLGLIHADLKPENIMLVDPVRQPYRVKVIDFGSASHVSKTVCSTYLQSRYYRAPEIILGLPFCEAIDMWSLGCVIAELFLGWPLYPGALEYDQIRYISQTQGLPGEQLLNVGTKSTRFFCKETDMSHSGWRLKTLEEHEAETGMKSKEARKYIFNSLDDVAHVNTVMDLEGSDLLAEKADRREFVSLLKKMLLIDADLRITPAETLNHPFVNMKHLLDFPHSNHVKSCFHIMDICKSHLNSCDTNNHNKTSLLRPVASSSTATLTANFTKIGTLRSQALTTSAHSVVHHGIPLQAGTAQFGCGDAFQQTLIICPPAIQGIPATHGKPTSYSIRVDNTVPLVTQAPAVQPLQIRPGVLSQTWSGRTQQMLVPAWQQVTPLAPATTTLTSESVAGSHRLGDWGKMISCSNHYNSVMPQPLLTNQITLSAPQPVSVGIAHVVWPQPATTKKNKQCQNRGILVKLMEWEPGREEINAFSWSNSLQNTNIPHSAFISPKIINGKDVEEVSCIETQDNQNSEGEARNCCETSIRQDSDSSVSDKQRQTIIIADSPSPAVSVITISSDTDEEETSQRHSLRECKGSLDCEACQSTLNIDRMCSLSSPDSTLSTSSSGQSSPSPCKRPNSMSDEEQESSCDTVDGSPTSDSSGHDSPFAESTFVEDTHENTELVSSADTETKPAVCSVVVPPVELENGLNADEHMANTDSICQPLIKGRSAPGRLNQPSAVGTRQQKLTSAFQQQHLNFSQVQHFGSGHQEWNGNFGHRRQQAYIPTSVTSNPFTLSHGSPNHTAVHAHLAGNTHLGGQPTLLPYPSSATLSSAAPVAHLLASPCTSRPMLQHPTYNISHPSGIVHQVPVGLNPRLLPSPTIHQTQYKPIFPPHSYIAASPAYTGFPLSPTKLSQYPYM
Chain of Casein kinase I isoform epsilon (Homo sapiens) (P49674 whole entry, looked up, canonical isoform): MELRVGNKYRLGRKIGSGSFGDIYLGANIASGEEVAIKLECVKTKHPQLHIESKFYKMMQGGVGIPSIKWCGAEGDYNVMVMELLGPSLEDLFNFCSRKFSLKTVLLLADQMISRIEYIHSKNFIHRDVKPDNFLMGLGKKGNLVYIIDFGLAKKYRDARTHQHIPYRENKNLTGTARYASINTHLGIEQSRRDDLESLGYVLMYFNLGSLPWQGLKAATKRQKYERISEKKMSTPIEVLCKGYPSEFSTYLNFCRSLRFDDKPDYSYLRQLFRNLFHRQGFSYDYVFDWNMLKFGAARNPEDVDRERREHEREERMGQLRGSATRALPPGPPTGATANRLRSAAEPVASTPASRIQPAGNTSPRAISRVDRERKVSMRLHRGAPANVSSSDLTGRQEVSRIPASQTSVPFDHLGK
Chain of cGMP-dependent protein kinase 1 (Homo sapiens) (Q13976 whole entry): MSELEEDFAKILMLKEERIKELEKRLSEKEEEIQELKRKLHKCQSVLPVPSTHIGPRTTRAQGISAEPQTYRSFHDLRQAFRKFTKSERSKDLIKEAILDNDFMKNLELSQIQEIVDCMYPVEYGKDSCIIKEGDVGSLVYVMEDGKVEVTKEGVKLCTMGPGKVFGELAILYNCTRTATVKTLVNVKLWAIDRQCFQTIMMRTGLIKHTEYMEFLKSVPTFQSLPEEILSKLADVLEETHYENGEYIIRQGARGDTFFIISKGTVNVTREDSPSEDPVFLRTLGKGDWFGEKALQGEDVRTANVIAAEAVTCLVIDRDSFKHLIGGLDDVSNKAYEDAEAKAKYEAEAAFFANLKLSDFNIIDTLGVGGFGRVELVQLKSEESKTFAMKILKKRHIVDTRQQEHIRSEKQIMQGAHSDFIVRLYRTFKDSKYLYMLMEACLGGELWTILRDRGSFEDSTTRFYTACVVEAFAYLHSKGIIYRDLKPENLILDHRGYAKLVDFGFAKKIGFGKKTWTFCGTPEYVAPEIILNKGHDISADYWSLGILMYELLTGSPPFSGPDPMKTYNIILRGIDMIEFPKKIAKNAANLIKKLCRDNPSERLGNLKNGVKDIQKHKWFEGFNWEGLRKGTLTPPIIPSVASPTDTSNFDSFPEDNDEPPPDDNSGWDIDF
Chain of Serine/threonine-protein kinase 17B (Homo sapiens) (O94768 whole entry): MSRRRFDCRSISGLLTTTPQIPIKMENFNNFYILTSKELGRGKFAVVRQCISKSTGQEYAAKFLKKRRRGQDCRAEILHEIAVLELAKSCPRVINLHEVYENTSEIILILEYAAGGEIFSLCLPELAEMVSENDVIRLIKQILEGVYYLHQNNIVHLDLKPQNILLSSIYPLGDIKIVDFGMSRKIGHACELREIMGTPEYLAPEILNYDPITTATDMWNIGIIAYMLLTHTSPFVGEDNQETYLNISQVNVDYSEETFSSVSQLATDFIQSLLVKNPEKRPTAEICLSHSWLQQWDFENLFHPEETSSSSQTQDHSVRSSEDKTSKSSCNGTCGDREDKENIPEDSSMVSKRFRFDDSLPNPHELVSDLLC

Compound: CCOc1ccc2c(-c3ccnc(Nc4cc(OC)cc(C(F)(F)F)c4)n3)cnn2n1
ΔTm [4]: 9 °C | ΔTm [1]: 9 °C | Ratio Ki [7]: 9 | ΔTm [2]: 2 °C | ΔTm [5]: 5.5 °C | ΔTm [3]: 8.4 °C | ΔTm [6]: 2.5 °C

Compound: O=C1NCc2ccc3c(-c4cccc(Cl)c4)c[nH]c3c21
ΔTm [4]: 10.1 °C | ΔTm [1]: 9.8 °C | ΔTm [2]: 2.3 °C | ΔTm [3]: 4.9 °C

Compound: Nc1nccc(-c2ccc3noc(-c4ccc(Cl)cc4)c3c2)n1
ΔTm [1]: > 6 °C | ΔTm [10]: > 4 °C | ΔTm [11]: > 6 °C | ΔTm [14]: > 6 °C | ΔTm [3]: > 6 °C

Compound: CCOC(=O)c1c(/C(C#N)=C/N)c2ccc(Cl)c(Cl)c2n1C
Ratio Ki [7]: 9

Compound: Cn1cc(-c2ccc3occ(-c4cccc(-c5ccncc5)c4)c3n2)cn1
Activity [25]: < 50% | Activity [26]: < 50% | IC50 [27]: 12 nM | IC50 [28]: 1310 nM | IC50 [29]: 29 nM | Activity [30]: < 50% | IC50 [31]: 187 nM | IC50 [32]: 159 nM | IC50 [33]: 213 nM | Activity [34]: < 50%

Second part, led by results:

ΔTm [1]: 12.3 °C | ΔTm [2]: 4.8 °C | ΔTm [3]: 8.3 °C
Compound: Cn1cc(-c2ccc3occ(-c4cccc(Oc5ccccc5)c4)c3n2)cn1

ΔTm [4]: 9.6 °C | ΔTm [1]: 10.3 °C | ΔTm [2]: 3.4 °C | ΔTm [5]: 9.2 °C | ΔTm [3]: 7 °C | ΔTm [6]: 3.8 °C
Compound: COC(=N)c1nc2ccc3ncnc(Nc4ccc(OC)cc4F)c3c2s1

ΔTm [4]: > 6 °C | ΔTm [1]: > 6 °C | ΔTm [8]: > 4 °C | ΔTm [2]: 3 °C | Ki [9]: 320 nM | ΔTm [10]: > 4 °C | ΔTm [11]: > 6 °C | ΔTm [12]: > 4 °C | ΔTm [13]: > 6 °C | ΔTm [3]: > 4 °C
Compound: CCN1/C(=C\C(C)=O)Sc2ccc(OC)cc21

ΔTm [15]: > 4 °C | ΔTm [16]: > 4 °C | ΔTm [17]: > 4 °C | Ki [18]: 140 nM | ΔTm [4]: > 4 °C | ΔTm [19]: > 4 °C | ΔTm [2]: 1.4 °C | Ki [20]: 26900 nM | Ki [9]: 850 nM | ΔTm [21]: > 4 °C | ΔTm [22]: > 6 °C | ΔTm [23]: > 4 °C | ΔTm [3]: 3.5 °C
Compound: Cn1c2c(c3ccc(Cl)c(Cl)c31)C(C#N)C1(CCNCC1)NC2=O (stereo unspecified)
Ratio Ki [7]: 20.6 | Ki [24]: 2810 nM
